The test system of assay [1] is Plasmodium falciparum. Briefly: Antimalarial activity against chloroquine-sensitive Plasmodium falciparum D10 by pLDH assay. It counts as functional, organism-based. Summed up: (§1)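 P. falciparum clones D10 (CQ-sensitive, moderately mefloquine-resistant) and W2 (CQ-resistant, mefloquine-susceptible) kept in human A+ RBCs in RPMI 1640 with 10% A+ plasma, HEPES and glutamine under 1% O2/5% CO2/94% N2. Asynchronous cultures (1-1.5% parasitemia, 1% hematocrit) exposed to serial dilutions (DMSO <1% final) for 72 h at 37 °C. Parasite LDH read at OD650. IC50 reported as mean ± SD of four experiments in triplicate.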

Assay [2] concerns Plasmodium falciparum. Nature of the assay: Antimalarial activity against chloroquine-resistant Plasmodium falciparum W2 by pLDH assay. The format is functional, organism-based. The essentials:
as §1

As a reminder, the IC50 is the midpoint of a concentration-inhibition curve. Higher therefore signals lower potency. Take `C[C@@H]1CC[C@H]2[C@@H](C)C(=O)O[C@@H]3O[C@@]4(C)CC[C@@H]1[C@]32OO4` [ARTEMISININ]: the IC50 in the assay on Plasmodium falciparum [1] was 13 nM; in the assay with Plasmodium falciparum [2] it was 9 nM.

Regarding `CC[C@H](C[C@@]1(C)C[C@@H](CC)[C@@H](CC(=O)OC)OO1)[C@H]1O[C@@H]1CC`, the results for the concentration for half-maximal inhibition (IC50) in the assay with Plasmodium falciparum [1] and in the assay on Plasmodium falciparum [2] were 1050 nM and 500 nM, respectively.

As for `CC/C=C/[C@H](CC)C[C@@]1(C)C[C@@H](CC)[C@@H](CC(=O)OC)OO1` [PLAKORTIN], the half-inhibitory concentration (IC50) is 870 nM with Plasmodium falciparum [1] and 410 nM in the assay with Plasmodium falciparum [2].

In the case of `CC[C@H](C[C@@]1(C)C[C@@H](CC)[C@@H](CC(=O)OC)OO1)C(=O)OC`, the concentration for half-maximal inhibition (IC50) with Plasmodium falciparum [1] was found to be 850 nM; with Plasmodium falciparum [2] it was 780 nM.

For `CC[C@H](C[C@@]1(C)C[C@@H](CC)[C@@H](CC(=O)OC)OO1)C(=O)O`, the figures for the IC50 with Plasmodium falciparum [1] and with Plasmodium falciparum [2] were 1200 nM and 1230 nM, respectively.

For the compound `CC/C=C/[C@H](CC)C[C@@]1(C)C[C@@H](CC)[C@@H](CCOC)OO1`, the IC50 was 740 nM in the assay on Plasmodium falciparum [1] and 410 nM in the assay with Plasmodium falciparum [2].

Consider `CC/C=C/[C@H](CC)C[C@@]1(C)C[C@@H](CC)[C@@H](CCOC(C)=O)OO1`, for which the IC50 in the assay on Plasmodium falciparum [1] turned out to be 840 nM; with Plasmodium falciparum [2], 460 nM.

`CC/C=C/[C@H](CC)C[C@@]1(C)C[C@@H](CC)[C@@H](CCO)OO1`: the IC50 in the assay with Plasmodium falciparum [1] was 830 nM; in the assay with Plasmodium falciparum [2] it was 480 nM.

With `CC[C@H](C[C@@]1(C)C[C@@H](CC)[C@@H](CC(=O)OC)OO1)[C@@H]1O[C@H]1CC`, the IC50 in the assay with Plasmodium falciparum [1] was determined as 1200 nM; in the assay on Plasmodium falciparum [2], 700 nM.
